Measured values pooled from the literature.
Each line is one published result; the experiments were not run side by side.
Target: Activin receptor type-2A (ACVR2A, Homo sapiens, UniProt P27037)

| SMILES | observed | method | concentration | remaining binding [%] |
| --- | --- | --- | --- | --- |
| C[C@H]1CCN(c2nccc(-c3cnn4ncccc34)n2)C1 | binding | – | 1 µM | 96 |
| O=C1CCc2cc(Nc3cc(OC4CCOCC4)c([N+](=O)[O-])cc3Cl)ccc2N1 | cell-free assay | competition with immobilised ligand | 1 µM | 81 |
| O=C(NCCCN1CCOCC1)c1ccc(Nc2ncc(Cl)c(-c3ccc(Cl)s3)n2)cc1 | binding | competition with immobilised ligand | 1 µM | 90 |
| COc1ccnn2ncc(-c3ccnc(N(C)C)n3)c12 | binding | – | 1 µM | 100 |
| COc1cnc(Nc2cccc(S(N)(=O)=O)c2)nc1N1CCN(c2ccccc2)CC1 | binding | competition with immobilised ligand | 1 µM | 97 |
| CCOC(=O)c1cc2cc(-c3cc(C(=O)NCc4ccc(C(=O)O)cc4)nn3C)ccc2[nH]1 | cell-free assay | competition with immobilised ligand | 0.1 µM | 59 |
| CN(C)c1nccc(-c2cnc3ncccn23)n1 | binding | – | 1 µM | 100 |
| O=C(NCc1ncc(C(F)(F)F)cc1Cl)c1ccc2c(c1)C1(CCS(=O)(=O)CC1)[C@@H](C1CC1)N2S(=O)(=O)c1ccc(F)cc1 | cell-free assay | competition with immobilised ligand | 1 µM | 100 |
| F[C@@H]1CCN(c2nccc(-c3cnn4ncccc34)n2)C1 | binding | – | 1 µM | 100 |
| CCN1CCN(Cc2ccc(C(=O)Nc3ccc(C)c(Oc4ccc5c(c4)CC(=O)N5)c3)cc2C(F)(F)F)CC1 | binding | competition with immobilised ligand | 1 µM | 100 |
| CNC(=O)[C@@H]1CC[C@@H](n2c(-c3ccc4cnccc4c3)nc3ccc(C(=O)NCc4cccc(C(N)=O)c4)cc32)C1 | binding | competition with immobilised ligand | 1 µM | 100 |
| CN(C)c1nccc(-c2cnn3ncccc23)n1 | binding | – | 1 µM | 90 |
| O=C1NC(c2ccccn2)Sc2ccccc21 (stereo not shown) | cell-free assay | competition with immobilised ligand | 1 µM | 100 |
| Nc1ncc2c(n1)-c1c([nH]c3ccc(C#CC4CC4)cc13)CCCC2 | binding | competition with immobilised ligand | 1 µM | 91 |
| COc1ccc2c(O[C@@H]3C[C@H]4C(=O)N[C@]5(C(=O)O)CC5/C=C\CCCCC[C@H](NC(=O)OC5CCCC5)C(=O)N4C3)cc(-c3csc(NC(=O)C(C)C)n3)nc2c1C (stereo partly shown) | cell-free assay | competition with immobilised ligand | 1 µM | 72 |
| COc1ncc2cc3ccccc3nc2c1C#N | cell-free assay | competition with immobilised ligand | 5 µM | 85 |
| N[C@H]1CCN(c2nccc(-c3cnn4ncccc34)n2)C1 | binding | – | 1 µM | 100 |
| O=C(c1ccc(Nc2nccc(-c3cc4ccccc4s3)n2)cc1)N1CCC(N2CCCC2)CC1 | binding | competition with immobilised ligand | 1 µM | 90 |
| C=CC(=O)N1CCC(C(=O)NCC(=O)N2CCN(c3nc(-c4cnc(N)nc4C(F)F)nc(N4CCOCC4)n3)CC2)CC1 | binding | competition with immobilised ligand | 1 µM | 86 |
| O=C(NCC1CCOCC1)c1n[nH]cc1NC(=O)c1c(F)cccc1F | binding | competition with immobilised ligand | 1 µM | 85 |
| Cc1cnc(Nc2ccc(C(=O)N3CCC(N4CCCC4)CC3)cc2)nc1-c1cc2ccccc2s1 | binding | competition with immobilised ligand | 1 µM | 69 |
| CC1=C(C#N)C(c2ccc3c(c2)c(NC(=O)c2ccccc2C)nn3C)C(C#N)=C(C)N1 | cell-free assay | competition with immobilised ligand | 1 µM | 97 |
